Series [1] is described as follows: Inhibition of M-CSF/RANKL-induced osteoclast differentiation in C57BL/6 mouse bone marrow macrophage assessed as reduction in multinucleated TRAP+ cells incubated for 6 days with fresh media replacement on day 3 and measured on day 6 by TRAP staining-based microscopic analysis. The format is functional, cell-based. The following applies: C57BL/6, BMDM. Summed up: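 BMM came from femur and tibia marrow of 5–8-week-old male C57BL/6 mice and were purified over lymphocyte separation medium. Cells, 1 × 10^5 per well, were grown in α-MEM/10% FBS with M-CSF (60 ng/mL) and RANKL (150 ng/mL) for 6 d, medium changed day 3. Compound range was 0.01−100 μM. TRAP+ multinucleated cells were counted on day 6.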

The test system of series [2] is MC3T3-E1. The series is described as follows: Osteo-blastogenic activity in mouse MC3T3-E1 cells assessed as stimulation of ALP activity at 10 uM supplemented with fresh medium every 3 to 4 days and measured after 14 days relative to control. The format is functional. Summed up:
(§1)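 MC3T3-E1 subclone 4 osteoblastic cells were grown in α-MEM at 37 °C under 5% CO2 with compound present during differentiation. ALP activity was read 14 d after induction and expressed as % of untreated cells. Values are mean ± SD of three independent experiments.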

Series [3] relates to MC3T3-E1. Nature of the series: Osteo-blastogenic activity in mouse MC3T3-E1 cells assessed as stimulation of ALP activity at 50 uM supplemented with fresh medium every 3 to 4 days and measured after 14 days relative to control. The format is functional. Summed up:
as §1

The subject of series [4] is BMDM. Nature of the series: Inhibition of RANKL-induced osteoclastogenesis in C57BL/6 mouse bone marrow macrophages assessed as increase in NFkappaB expression at 10 uM measured over 5 days by Western blot analysis. The format is functional, cell-based. Summed up:
(§2)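 C57BL/6 BMM were grown with M-CSF plus RANKL over the course of osteoclastogenesis, treated at 0.5 or 10 μM. NF-κB and NFATc1 were followed by Western blot. The negative control was M-CSF only.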

The test system of series [5] is BMDM. The series is described as follows: Inhibition of RANKL-induced osteoclastogenesis in C57BL/6 mouse bone marrow macrophages assessed as reduction in NFATc1 expression at 10 uM measured over 5 days by Western blot analysis. The format is functional, cell-based. Summed up: as §2
The subject of series [6] is BMDM. The series is described as follows: Effect on NFkappaB expression in M-CSF induced C57BL/6 mouse bone marrow macrophages at 10 uM measured over 5 days by Western blot analysis. The format is functional, cell-based. Summed up: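 C57BL/6 BMM were proliferated with M-CSF alone without RANKL and treated at 0.5 or 10 μM. NF-κB expression was followed over time by Western blot.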

The test system of series [7] is BMDM. Nature of the series: Suppression of NFATc1 expression in M-CSF induced C57BL/6 mouse bone marrow macrophages at 10 uM measured over 5 days by Western blot analysis. The format is functional, cell-based. Summed up: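 C57BL/6 BMM were kept proliferating with M-CSF in the absence of RANKL and treated with compound (0.5 or 10 μM). NFATc1 expression was followed over the culture period by Western blot.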

The test system of series [8] is Mus musculus. The series is described as follows: Antiosteoporotic activity in ddY mouse model of OVX-induced osteoporosis assessed as increase in femur bone mineral density at 10 mg/kg, po administered once daily via gavage for 4 weeks by microcomputed tomographic analysis. The format is functional, organism-based. Summed up:
(§3)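 Female ddY mice were ovariectomized. Oral gavage began 1 week after surgery and ran once daily for 28 d. Vehicle was 300 μL PBS containing 0.5% (v/v) DMSO, also given to sham and OVX controls. Mice were then euthanized and femur and tibia fixed for CT imaging. Values are mean ± SD of four mice.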

The test system of series [9] is Mus musculus. The series is described as follows: Antiosteoporotic activity in ddY mouse model of OVX-induced osteoporosis assessed as increase in ratio of bone volume/trabecular volume in femur bone at 10 mg/kg, po administered once daily via gavage for 4 weeks by microcomputed tomographic analysis. The format is functional, organism-based. Summed up: as §3
The test system of series [10] is Mus musculus. The series is described as follows: Antiosteoporotic activity in ddY mouse model of OVX-induced osteoporosis assessed as increase in cross-sectional thickness in femur bone at 10 mg/kg, po administered once daily via gavage for 4 weeks by microcomputed tomographic analysis. The format is functional, organism-based. Summed up: as §3
The test system of series [11] is Mus musculus. The series is described as follows: Antiosteoporotic activity in ddY mouse model of OVX-induced osteoporosis assessed as increase in trabecular number in femur bone at 10 mg/kg, po administered once daily via gavage for 4 weeks by microcomputed tomographic analysis. The format is functional, organism-based. Summed up:
as §3

Series [12] concerns Mus musculus. Nature of the series: Antiosteoporotic activity in ddY mouse model of OVX-induced osteoporosis assessed as increase in trabecular thickness in femur bone at 10 mg/kg, po administered once daily via gavage for 4 weeks by microcomputed tomographic analysis. The format is functional, organism-based. Summed up: as §3
For series [13], the system named is Mus musculus. The series is described as follows: Antiosteoporotic activity in ddY mouse model of OVX-induced osteoporosis assessed as reduction in trabecular separation in femur bone at 10 mg/kg, po administered once daily via gavage for 4 weeks by microcomputed tomographic analysis. The format is functional, organism-based. Summed up: as §3
For series [14], the system named is Mus musculus. Nature of the series: Antiosteoporotic activity in ddY mouse model of OVX-induced osteoporosis assessed as increase in new bone volume in femur bone at 10 mg/kg, po administered once daily via gavage for 4 weeks by microcomputed tomographic analysis. The format is functional, organism-based. Summed up: as §3
The nature of series [15]: Cytotoxicity against mouse RAW264.7 cells after 24 hrs by MTT assay. The format is cell-based. The conditions noted are these: read-out: LD50. Summed up:
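RAW264.7 macrophages (preosteoclast line) were kept in DMEM at 37 °C under 5% CO2 and tested without RANKL. MTT read-out of growth and survival, expressed as LD50.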

Series [16] concerns HCT-116. The series is described as follows: Antiproliferative activity against human HCT116 cells after 24 hrs by MTT assay. The format is functional. The conditions noted are these: HCT-116, 24 h, read-out: LD50 (the source's name). Summed up:
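Cells were maintained in DMEM at 37 °C under 5% CO2. Growth and survival were estimated by MTT assay, and the value is reported as LD50.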

The nature of series [17]: Toxicity in ddY mouse model of OVX-induced osteoporosis assessed as increase in body weight at 10 mg/kg, po administered once daily via gavage for 4 weeks measured 5 weeks post OVX-challenge. The format is organism-based. The following applies: in vivo, 840 h. Summed up: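 Dosing of ddY mice began one week after ovariectomy: compound in 300 μL of 0.5% (v/v) DMSO-containing PBS by gavage once daily for 28 d. OVX and sham controls received vehicle. Body weight was compared with sham control 5 weeks after OVX.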

The target in series [18] is Isopentenyl-diphosphate Delta-isomerase 1 (Rattus norvegicus, UniProt O35760). The series is described as follows: Inhibition of isopentenyl diphosphate isomerase in Sprague-Dawley rat liver S100 fraction preincubated for 10 min followed by MVA addition by HPLC analysis.
Series [19] deals with MC3T3-E1. The series is described as follows: Osteo-blastogenic activity in mouse MC3T3-E1 cells assessed as stimulation of ALP activity at 1 uM supplemented with fresh medium every 3 to 4 days and measured after 14 days relative to control. The format is functional. Summed up:
as §1

Active and inactive are the calls of the source. No cut-off for these calls is given here.

The source of these data is ChEMBL document CHEMBL4364291, “Benzylideneacetone Derivatives Inhibit Osteoclastogenesis and Activate Osteoblastogenesis Independently Based on Specific Structure-Activity Relationship” (J Med Chem, 2019).

Sequence of Isopentenyl-diphosphate Delta-isomerase 1 (O35760 whole entry): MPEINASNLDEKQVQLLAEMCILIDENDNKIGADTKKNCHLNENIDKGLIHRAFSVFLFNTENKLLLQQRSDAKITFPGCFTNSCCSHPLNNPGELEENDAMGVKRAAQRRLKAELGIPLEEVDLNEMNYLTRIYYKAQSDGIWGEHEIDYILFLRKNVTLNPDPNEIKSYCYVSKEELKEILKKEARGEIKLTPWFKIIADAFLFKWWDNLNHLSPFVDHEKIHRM

Regarding `CC(=O)/C=C/c1ccc(O)c(F)c1`, in series [1], the IC50 stood at 8.3 µM. Further, the Activity in series [2] and in series [3] was 100% each time.

Turning to `C=CCOc1ccc(/C=C/C(C)=O)cc1O`, in series [1], the IC50 is 18 µM. Besides, the Activity in [2] is 120%; in [3], 140%.

Consider `O=C(/C=C/c1ccc(O)c(O)c1)O[C@@H]1C[C@](O)(C(=O)O)C[C@@H](O)[C@H]1O` [CHLOROGENIC ACID], for which the IC50 in [1] was determined as 86 µM. Besides, the Activity is 110% in series [2] and 150% in [3].

`O=Cc1ccc(O)c(O)c1` [PROTOCATECHUALDEHYDE]: the IC50 in [1] is 15 µM. The Activity is reported as 110% in series [2] and 140% in series [3].

Take `CC(=O)/C=C/c1ccc(C)c(O)c1`: the IC50 in series [1] came out at 5.9 µM. Besides, the Activity in series [2] was 100%; in [3] it was 130%.

As for `CC(=O)/C=C/c1ccc(OCc2ccccc2)c(O)c1`, in series [1], the IC50 worked out at 19 µM. In addition, the Activity in series [2] was 130%; in [3], 140%.

For the compound `Cc1ccc(/C=C/C(N)=O)cc1O`, the IC50 in series [1] is 15 µM. The Activity in series [2] was 110%; in [3] it was 120%.

For `NC(=O)/C=C/c1ccc(F)c(O)c1`, in series [1], the IC50 came to 25 µM. Besides, the Activity in [2] stood at 110%; in series [3], 120%.

`COc1cc(/C=C/C(C)=O)ccc1O` [DEHYDROZINGERONE]: in series [1], the IC50 was determined as 7.5 µM. Also, the Activity in [2] is recorded as 110%; in series [3] it was 600%; in series [17] it was “Toxic”. Also, the inhibition entry in series [4] and in series [5] was “Active” each time. The result in [6] was inactive. For the same compound, the result in [7], in [8], in series [9], in [10], in [11] and in series [12] was Active. The result in [13] and in [14] was Active. Further, the CC50 at 24 h in [15] was > 5000 µM. Besides, the CC50 in series [16] turned out to be 310 µM.

Regarding `O=C(/C=C/c1ccc(O)c(O)c1)O[C@@H]1C[C@@](O)(C(=O)O)C[C@@H](O)[C@@H]1O`, in [1], the IC50 is 48 µM. Besides, the Activity came to 120% in series [2] and 170% in series [3].

As for `O=C(O)Cc1ccc(O)c(O)c1` [3,4-DIHYDROXYPHENYLACETIC ACID], the IC50 in series [1] amounted to 75 µM. Moreover, the Activity amounted to 120% in [2] and 170% in series [3].

Consider `COC(=O)c1ccc(O)c(O)c1` [METHYL PROTOCATECHUATE], for which the IC50 in series [1] came out at 78 µM. Moreover, the results for the Activity in series [2] and in [3] were 110% and 100%, respectively.

For the compound `O=C(O)/C=C/c1ccc(O)c(O)c1` [CAFFEIC ACID], the IC50 in series [1] worked out at 41 µM. The values for the Activity in series [2] and in series [3] were 120% and 130%, respectively.

Turning to `O=C(O)c1ccc(O)c(O)c1` [PROTOCATECHUIC ACID], the IC50 in series [1] is 89 µM. The Activity worked out at 100% in [2] and 140% in [3].

As to `COC(=O)Cc1ccc(O)c(O)c1`, in series [1], the IC50 came out at 80 µM. In addition, the values for the Activity in series [2] and in series [3] were 100% and 130%, respectively.

Regarding `NCCCC(O)(P(=O)(O)O)P(=O)(O)O` [ALENDRONATE SODIUM], the figures for the IC50 in series [1] and in [18] were 3.7 µM and 1.7 µM, respectively. Moreover, the result in [8], in series [9], in [10], in series [11], in series [13] and in series [14] was Active. Further, the outcome in [12] was inactive.

Consider `CC(=O)/C=C/c1ccc(OC(C)C)c(O)c1`, for which the IC50 in series [1] worked out at 24 µM. In addition, the Activity in series [2] turned out to be 100%; in series [3], 94%.

For the compound `O=C(O)Cc1ccccc1` [PHENYLACETIC ACID], the IC50 in series [1] is > 100 µM. Moreover, the values for the Activity in [2] and in series [3] were 120% and 110%, respectively.

With `CC(=O)/C=C/c1ccc(O)cc1`, in series [1], the IC50 stood at 32 µM. The Activity turned out to be 110% in series [2] and 150% in series [3].

As to `O=C(O)/C=C/c1ccccc1` [CINNAMIC ACID], the IC50 in [1] is > 100 µM. Further, the Activity in series [2] worked out at 100%; in series [3] it was 110%.

Regarding `CC[C@H](C)[C@H](NC(=O)[C@H](CCC(=O)O)NC(=O)[C@H](CO)NC(=O)[C@@H](NC(=O)[C@@H](N)CO)C(C)C)C(=O)N[C@@H](CCC(N)=O)C(=O)N[C@@H](CC(C)C)C(=O)N[C@@H](CCSC)C(=O)N[C@@H](Cc1cnc[nH]1)C(=O)N[C@@H](CC(N)=O)C(=O)N[C@@H](CC(C)C)C(=O)NCC(=O)N[C@@H](CCCCN)C(=O)N[C@@H](Cc1cnc[nH]1)C(=O)N[C@@H](CC(C)C)C(=O)N[C@@H](CC(N)=O)C(=O)N[C@@H](CO)C(=O)N[C@@H](CCSC)C(=O)N[C@@H](CCC(=O)O)C(=O)N[C@@H](CCCNC(=N)N)C(=O)N[C@H](C(=O)N[C@@H](CCC(=O)O)C(=O)N[C@@H](Cc1c[nH]c2ccccc12)C(=O)N[C@@H](CC(C)C)C(=O)N[C@@H](CCCNC(=N)N)C(=O)N[C@@H](CCCCN)C(=O)N[C@@H](CCCCN)C(=O)N[C@@H](CC(C)C)C(=O)N[C@@H](CCC(N)=O)C(=O)N[C@@H](CC(=O)O)C(=O)N[C@H](C(=O)N[C@@H](Cc1cnc[nH]1)C(=O)N[C@@H](CC(N)=O)C(=O)N[C@@H](Cc1ccccc1)C(=O)O)C(C)C)C(C)C` [TERIPARATIDE], the Activity in series [19] is 140%.

For the compound `CC(=O)/C=C/c1ccc(F)c(O)c1`, the IC50 in series [1] amounted to 15 µM. Further, the Activity in series [2] and in [3] was 100% in each case.
